The source of these data is ChEMBL document CHEMBL4138248, “Discovery of naphtho[1,2-d]oxazole derivatives as potential anti-HCV agents through inducing heme oxygenase-1 expression” (Eur J Med Chem, 2018).

For the first data set, the system named is Hepatitis C virus. The data set can be described thus: Antiviral activity against HCV infected in human Ava5 cells assessed as inhibition of viral RNA replication at 20 uM after 3 days by RT-qPCR method relative to control. The format is functional, Hepacivirus hominis. As to conditions: Ava5, 72 h. The gist of the method: (§1)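 Ava5 replicon cells were exposed to 5 or 20 μM for 3 days, starting from 10 mM DMSO stocks diluted in medium. HCV RNA was quantified by RT-qPCR against gapdh and expressed as % inhibition relative to untreated control. Ribavirin was the reference drug. Mean ± SD of three independent experiments.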
In general terms: In qPCR the cycle at which signal appears reflects the starting amount.
As to `COc1ccc(Nc2cc3oc(-c4ccc(OC)cc4)nc3c3ccccc23)cc1`, the inhibition (usually the percentage by which the read-out fell short of the control) at 20 µM came out at 5.6%.
As to `COc1ccc(N(C)c2cc3oc(-c4ccco4)nc3c3ccccc23)cc1`, the inhibition at 20 µM is 31.5%.
On the same count and under the same terms, under `COc1ccc(Nc2cc3oc(-c4ccc(Cl)cc4)nc3c3ccccc23)cc1` stands 35.6%; under `Clc1ccc(Nc2cc3oc(-c4ccco4)nc3c3ccccc23)cc1`, 4.51%; under `CN(c1ccc(Cl)cc1)c1cc2oc(-c3ccco3)nc2c2ccccc12`, 3.12%.
For `COc1ccc(N(C)c2cc3oc(-c4ccccc4)nc3c3ccccc23)cc1`, the inhibition at 20 µM stood at 3.51%.
On the same count and under the same terms, under `CN(c1ccc(Cl)cc1)c1cc2oc(-c3ccccc3)nc2c2ccccc12` stands 1.21%; under `COc1ccc(-c2nc3c(cc(Nc4ccccc4)c4ccccc43)o2)cc1`, 5.31%.
Still for that read-out and setting: as for `CN(c1ccc(Cl)cc1)c1cc2oc(-c3ccc(Cl)cc3)nc2c2ccccc12`, the figure is 2.56%; as for `COc1ccc(-c2nc3c(cc(N(C)c4ccc(OC)cc4)c4ccccc43)o2)cc1`, 8.5%; as for `COc1ccc(-c2nc3c(cc(N(C)c4ccc(Cl)cc4)c4ccccc43)o2)cc1`, 6.5%.
With `COc1ccc(N(C)c2cc3oc(-c4ccc(Cl)cc4)nc3c3ccccc23)cc1`, the inhibition at 20 µM came out at 2.65%.
On the same count and under the same terms, as for `Clc1ccc(-c2nc3c(cc(Nc4ccccc4)c4ccccc43)o2)cc1`, the figure is 3.33%.

Tested on in the next data set: not listed separately
As to the kind of experiment: Cytotoxicity against human Ava5 cells assessed as cell viability at 200 uM after 72 hrs by XTT assay relative to control. The format is cell-based. Particulars: read-out: Activity. The gist of the method:
(§2)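 XTT viability assay run alongside the antiviral assays. Ava5 cells were plated at 5×10^3 per well and exposed to 20 or 200 μM for 72 h at 37 °C in humidified 5% CO₂. Viability is expressed as % of untreated cells.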
A general note: Tetrazolium assays rely on reduction of a dye to a coloured formazan, in cell work by metabolically active cells.
`COc1ccc(Nc2cc3oc(-c4ccc(OC)cc4)nc3c3ccccc23)cc1`: the viability at 72 h, 200 µM worked out at 28.5%.
As to `COc1ccc(N(C)c2cc3oc(-c4ccco4)nc3c3ccccc23)cc1`, the viability at 72 h, 200 µM is 32.3%.
On the same count and under the same terms, under `COc1ccc(Nc2cc3oc(-c4ccc(Cl)cc4)nc3c3ccccc23)cc1` stands 98.2%; under `Clc1ccc(Nc2cc3oc(-c4ccco4)nc3c3ccccc23)cc1`, 28.9%.
On to `CN(c1ccc(Cl)cc1)c1cc2oc(-c3ccco3)nc2c2ccccc12`, for which the viability at 72 h, 200 µM was determined as 26.5%.
Still for that read-out and setting: as for `COc1ccc(N(C)c2cc3oc(-c4ccccc4)nc3c3ccccc23)cc1`, the figure is 27.5%; as for `CN(c1ccc(Cl)cc1)c1cc2oc(-c3ccccc3)nc2c2ccccc12`, 25.5%; as for `COc1ccc(-c2nc3c(cc(Nc4ccccc4)c4ccccc43)o2)cc1`, 68.5%.
Same read-out and setting: as for `CN(c1ccc(Cl)cc1)c1cc2oc(-c3ccc(Cl)cc3)nc2c2ccccc12`, the figure is 30.2%; as for `COc1ccc(-c2nc3c(cc(N(C)c4ccc(OC)cc4)c4ccccc43)o2)cc1`, 56.3%; as for `COc1ccc(-c2nc3c(cc(N(C)c4ccc(Cl)cc4)c4ccccc43)o2)cc1`, 93%.
On the same count and under the same terms, under `COc1ccc(N(C)c2cc3oc(-c4ccc(Cl)cc4)nc3c3ccccc23)cc1` stands 29.6%.
In the case of `Clc1ccc(-c2nc3c(cc(Nc4ccccc4)c4ccccc43)o2)cc1`, the viability at 72 h, 200 µM came to 62.4%.

Tested on in another data set: not listed separately
As to the kind of experiment: Cytotoxicity against human Ava5 cells assessed as cell viability at 20 uM after 72 hrs by XTT assay relative to control. The format is cell-based. Particulars: read-out: Activity. The procedure, abridged:
as §2
`COc1ccc(Nc2cc3oc(-c4ccc(OC)cc4)nc3c3ccccc23)cc1`: the viability at 72 h, 20 µM came to 63.4%.
Still for that read-out and setting: under `COc1ccc(N(C)c2cc3oc(-c4ccco4)nc3c3ccccc23)cc1` stands 49.5%.
Take `COc1ccc(Nc2cc3oc(-c4ccc(Cl)cc4)nc3c3ccccc23)cc1`: the viability at 72 h, 20 µM came to 103%.
With `Clc1ccc(Nc2cc3oc(-c4ccco4)nc3c3ccccc23)cc1`, the viability at 72 h, 20 µM came to 83.5%.
Same read-out and setting: under `CN(c1ccc(Cl)cc1)c1cc2oc(-c3ccco3)nc2c2ccccc12` stands 73%.
On the same count and under the same terms, under `COc1ccc(N(C)c2cc3oc(-c4ccccc4)nc3c3ccccc23)cc1` stands 83.6%; under `CN(c1ccc(Cl)cc1)c1cc2oc(-c3ccccc3)nc2c2ccccc12`, 81%; under `COc1ccc(-c2nc3c(cc(Nc4ccccc4)c4ccccc43)o2)cc1`, 86.3%.
Same read-out and setting: under `CN(c1ccc(Cl)cc1)c1cc2oc(-c3ccc(Cl)cc3)nc2c2ccccc12` stands 86.4%; under `COc1ccc(-c2nc3c(cc(N(C)c4ccc(OC)cc4)c4ccccc43)o2)cc1`, 73.6%.
With `COc1ccc(-c2nc3c(cc(N(C)c4ccc(Cl)cc4)c4ccccc43)o2)cc1`, the viability at 72 h, 20 µM was found to be 107%.
Still for that read-out and setting: under `COc1ccc(N(C)c2cc3oc(-c4ccc(Cl)cc4)nc3c3ccccc23)cc1` stands 94.7%; under `Clc1ccc(-c2nc3c(cc(Nc4ccccc4)c4ccccc43)o2)cc1`, 99.9%.

For a further data set, the system named is Hepatitis C virus. As to the kind of experiment: Antiviral activity against HCV infected in human Ava5 cells assessed as inhibition of viral RNA replication at 5 uM after 3 days by RT-qPCR method relative to control. The format is functional, Hepacivirus hominis. Particulars: Ava5, 72 h. The gist of the method:
as §1
`COc1ccc(Nc2cc3oc(-c4ccc(OC)cc4)nc3c3ccccc23)cc1`: the inhibition at 5 µM is 3.2%.
Still for that read-out and setting: under `COc1ccc(N(C)c2cc3oc(-c4ccco4)nc3c3ccccc23)cc1` stands 2.5%; under `COc1ccc(Nc2cc3oc(-c4ccc(Cl)cc4)nc3c3ccccc23)cc1`, 3.2%; under `Clc1ccc(Nc2cc3oc(-c4ccco4)nc3c3ccccc23)cc1`, 3.2%.
The same measure, in the same setting: under `CN(c1ccc(Cl)cc1)c1cc2oc(-c3ccco3)nc2c2ccccc12` stands 2.7%; under `COc1ccc(N(C)c2cc3oc(-c4ccccc4)nc3c3ccccc23)cc1`, 3.4%; under `CN(c1ccc(Cl)cc1)c1cc2oc(-c3ccccc3)nc2c2ccccc12`, 1.2%.
Same read-out and setting: as for `COc1ccc(-c2nc3c(cc(Nc4ccccc4)c4ccccc43)o2)cc1`, the figure is 3.7%; as for `CN(c1ccc(Cl)cc1)c1cc2oc(-c3ccc(Cl)cc3)nc2c2ccccc12`, 1.1%; as for `COc1ccc(-c2nc3c(cc(N(C)c4ccc(OC)cc4)c4ccccc43)o2)cc1`, 5.6%.
For `COc1ccc(-c2nc3c(cc(N(C)c4ccc(Cl)cc4)c4ccccc43)o2)cc1`, the inhibition at 5 µM came to 2.5%.
Turning to `COc1ccc(N(C)c2cc3oc(-c4ccc(Cl)cc4)nc3c3ccccc23)cc1`, the inhibition at 5 µM worked out at 2.4%.
Same read-out and setting: as for `Clc1ccc(-c2nc3c(cc(Nc4ccccc4)c4ccccc43)o2)cc1`, the figure is 2.5%.
